Results: ChEMBL document CHEMBL1134691, “3-Phenyl-5-acyloxymethyl-2H,5H-furan-2-ones: synthesis and biological activity of a novel group of potential antifungal drugs” (2001)
In brackets after ≈: the same amount, converted by molar mass.

Tests used:
[1] = tested on: Candida tropicalis; assay: Inhibition of Candida tropicalis 156 growth for 24 hours in vitro.; assay type: functional
Procedure, shortened: (§1)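 NCCLS M27-A broth microdilution in RPMI 1640 with L-glutamine and 0.165 M MOPS, pH 7.0. Isolates kept on Sabouraud dextrose agar. Inoculum 5 × 10^3 cfu/mL final. Compounds were diluted in DMSO (≤2% final) and tested in 2-fold dilutions of 1000–0.24 µmol/L. Incubation at 35 °C, OD540 read at 24 and 48 h. MIC = 80% growth inhibition versus control; assays run twice in duplicate.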

[2] = Inhibition of Trichophyton mentagrophytes 445 growth for 120 hours in vitro.; assay type: functional, Arthroderma benhamiae
Procedure, shortened: (§2)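 Dermatophyte grown in MOPS-buffered (0.165 M, pH 7.0) RPMI 1640 containing L-glutamine, in an M27-A microdilution format. Inoculum 5 × 10^3 cfu/mL final. Compounds from DMSO stocks (≤2% final), 2-fold dilutions 1000–0.24 µmol/L. Incubated at 35 °C, growth judged visually at 72 and 120 h. MIC endpoint is 80% inhibition relative to control; measured twice in duplicate.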

[3] = tested on: Candida parapsilosis; assay: Inhibition of Candida parapsilosis ATCC 22019 growth for 24 hours in vitro.; assay type: functional; procedure, shortened: as §1
[4] = tested on: Pichia kudriavzevii; assay: Inhibition of Candida krusei E28 growth for 48 hours in vitro.; assay type: functional; procedure, shortened: as §1
[5] = Inhibition of Trichophyton mentagrophytes 445 growth for 72 hours in vitro.; assay type: functional, Arthroderma benhamiae; procedure, shortened: as §2
[6] = tested on: Pichia kudriavzevii; assay: Inhibition of Candida krusei ATCC 6258 growth for 24 hours in vitro.; assay type: functional; procedure, shortened: as §1
[7] = tested on: Candida albicans; assay: Inhibition of Candida albicans ATCC 44859 growth for 24 hours in vitro.; assay type: functional; procedure, shortened: as §1
[8] = tested on: Trichosporon beigelii; assay: Inhibition of Trichosporon beigelli 1188 for 48 hours in vitro.; assay type: functional
Procedure, shortened: (§3)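 Microdilution following NCCLS M27-A. Medium: RPMI 1640 with L-glutamine, 0.165 M MOPS, pH 7.0. Final inoculum 5 × 10^3 cfu/mL. Compounds dissolved in DMSO, final ≤2%, serially halved from 1000 to 0.24 µmol/L. Incubated at 35 °C and read at 24 and 48 h. MIC defined as 80% inhibition of control growth; run twice in duplicate.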

[9] = tested on: Pichia kudriavzevii; assay: Inhibition of Candida krusei ATCC 6258 growth for 48 hours in vitro.; assay type: functional; procedure, shortened: as §1
[10] = tested on: Aspergillus fumigatus; assay: Inhibition of Aspergillus fumigatus 231 growth for 24 hours in vitro.; assay type: functional
Procedure, shortened: (§4)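 Filamentous isolates tested by microdilution per NCCLS M27-A in RPMI 1640 plus L-glutamine, buffered with 0.165 M MOPS to pH 7.0. Final inoculum 5 × 10^3 cfu/mL. Compounds in DMSO (final ≤2%), 2-fold series over 1000–0.24 µmol/L. Plates held at 35 °C and read visually after 24 and 48 h. MIC taken as 80% inhibition of control growth; determined twice in duplicate.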

[11] = tested on: Aspergillus fumigatus; assay: Inhibition of Aspergillus fumigatus 231 growth for 48 hours in vitro.; assay type: functional; procedure, shortened: as §4
[12] = tested on: Clavispora lusitaniae; assay: Inhibition of Candida lusitaniae 2446/I growth for 24 hours in vitro.; assay type: functional; procedure, shortened: as §1
[13] = tested on: Candida tropicalis; assay: Inhibition of Candida tropicalis 156 growth for 48 hours in vitro.; assay type: functional; procedure, shortened: as §1
[14] = tested on: Trichosporon beigelii; assay: Inhibition of Trichosporon beigelli 1188 for 24 hours in vitro.; assay type: functional; procedure, shortened: as §3
[15] = tested on: Nakaseomyces glabratus; assay: Inhibition of Candida glabrata 20/I growth for 48 hours in vitro.; assay type: functional; procedure, shortened: as §1
[16] = tested on: Lichtheimia corymbifera; assay: In vitro inhibition of Absidia corymbifera 272 growth for 24 hours.; assay type: functional; procedure, shortened: as §4
[17] = tested on: Lichtheimia corymbifera; assay: In vitro inhibition of Absidia corymbifera 272 growth for 48 hours.; assay type: functional; procedure, shortened: as §4
[18] = tested on: Candida albicans; assay: Inhibition of Candida albicans ATCC 90028 for 48 hours in vitro.; assay type: functional; procedure, shortened: as §1
[19] = tested on: Candida albicans; assay: Inhibition of Candida albicans ATCC 90028 for 24 hours in vitro.; assay type: functional; procedure, shortened: as §1
[20] = tested on: Candida parapsilosis; assay: Inhibition of Candida parapsilosis ATCC 22019 growth for 48 hours in vitro.; assay type: functional; procedure, shortened: as §1
[21] = tested on: Clavispora lusitaniae; assay: Inhibition of Candida lusitaniae 2446/I growth for 48 hours in vitro.; assay type: functional; procedure, shortened: as §1
[22] = tested on: Candida albicans; assay: Inhibition of Candida albicans ATCC 44859 growth for 48 hours in vitro.; assay type: functional; procedure, shortened: as §1
[23] = tested on: Pichia kudriavzevii; assay: Inhibition of Candida krusei E28 growth for 24 hours in vitro.; assay type: functional; procedure, shortened: as §1
[24] = tested on: Nakaseomyces glabratus; assay: Inhibition of Candida glabrata 20/I growth for 24 hours in vitro.; assay type: functional; procedure, shortened: as §1
[25] = Candida tropicalis, 24 h, read-out: MIC
[26] = Trichophyton benhamiae, 120 h, read-out: MIC
[27] = Lodderomyces parapsilosis, ATCC 22019, 24 h, read-out: MIC
[28] = Pichia kudriavzevii, 48 h, read-out: MIC
[29] = Trichophyton benhamiae, 72 h, read-out: MIC
[30] = Pichia kudriavzevii, ATCC 6258, 24 h, read-out: MIC
[31] = Candida albicans, ATCC 44859, 24 h, read-out: MIC
[32] = Trichosporon beigelii, 48 h, read-out: MIC
[33] = Pichia kudriavzevii, ATCC 6258, 48 h, read-out: MIC
[34] = Aspergillus fumigatus, 24 h, read-out: MIC
[35] = Aspergillus fumigatus, 48 h, read-out: MIC
[36] = Clavispora lusitaniae, 24 h, read-out: MIC
[37] = Candida tropicalis, 48 h, read-out: MIC
[38] = Trichosporon beigelii, 24 h, read-out: MIC
[39] = Nakaseomyces glabratus, 48 h, read-out: MIC
[40] = Lichtheimia corymbifera, 24 h, read-out: MIC
[41] = Lichtheimia corymbifera, 48 h, read-out: MIC
[42] = Candida albicans, ATCC 90028, 48 h, read-out: MIC
[43] = Candida albicans, ATCC 90028, 24 h, read-out: MIC
[44] = Lodderomyces parapsilosis, ATCC 22019, 48 h, read-out: MIC
[45] = Clavispora lusitaniae, 48 h, read-out: MIC
[46] = Candida albicans, ATCC 44859, 48 h, read-out: MIC
[47] = Pichia kudriavzevii, 24 h, read-out: MIC
[48] = Nakaseomyces glabratus, 24 h, read-out: MIC

Q: Which MIC [1, 25] does the source give for `O=C1OC(CO)C=C1c1ccc(Cl)c(Cl)c1` (configuration not stated) here?
A: 250 µM (≈ 64.8 µg/mL)

Q: What about the MIC [2, 26] of the same molecule?
A: 15.6 µM (≈ 4.05 µg/mL)

Q: And the MIC [3, 27]?
A: 250 µM (≈ 64.8 µg/mL)

Q: And the MIC [4, 28]?
A: 250 µM (≈ 64.8 µg/mL)

Q: And the MIC [5, 29]?
A: 15.6 µM (≈ 4.05 µg/mL)

Q: And the MIC [6, 30]?
A: 250 µM (≈ 64.8 µg/mL)

Q: What about the MIC [7, 31] of the same molecule?
A: 62.5 µM (≈ 16.2 µg/mL)

Q: What about the MIC [8, 32] of the same molecule?
A: > 1000 µM

Q: And the MIC [9, 33]?
A: 250 µM (≈ 64.8 µg/mL)

Q: And the MIC [10, 34]?
A: 62.5 µM (≈ 16.2 µg/mL)

Q: What about the MIC [11, 35] of the same molecule?
A: 250 µM (≈ 64.8 µg/mL)

Q: What about the MIC [12, 36] of the same molecule?
A: 125 µM (≈ 32.4 µg/mL)

Q: And the MIC [13, 37]?
A: 500 µM (≈ 130 µg/mL)

Q: And the MIC [14, 38]?
A: 500 µM (≈ 130 µg/mL)

Q: What about the MIC [15, 39] of the same molecule?
A: 62.5 µM (≈ 16.2 µg/mL)

Q: And the MIC [16, 40]?
A: 125 µM (≈ 32.4 µg/mL)

Q: And the MIC [17, 41]?
A: 125 µM (≈ 32.4 µg/mL)

Q: What about the MIC [18, 42] of the same molecule?
A: 500 µM (≈ 130 µg/mL)

Q: What about the MIC [19, 43] of the same molecule?
A: 250 µM (≈ 64.8 µg/mL)

Q: And the MIC [20, 44]?
A: 500 µM (≈ 130 µg/mL)

Q: What about the MIC [21, 45] of the same molecule?
A: 250 µM (≈ 64.8 µg/mL)

Q: What about the MIC [22, 46] of the same molecule?
A: 250 µM (≈ 64.8 µg/mL)

Q: And the MIC [23, 47]?
A: 125 µM (≈ 32.4 µg/mL)

Q: What about the MIC [24, 48] of the same molecule?
A: 62.5 µM (≈ 16.2 µg/mL)

Q: What does the source list for `CC(C)(C)C(=O)OCC1C=C(c2ccc(Cl)c(Cl)c2)C(=O)O1` (stereo in doubt; 2c)?
A: MIC [1]: 3.91 uM l-1; MIC [2]: 0.49 uM l-1; MIC [3]: 3.91 uM l-1; MIC [4]: 7.81 uM l-1; MIC [5]: 0.24 uM l-1; MIC [6]: 7.81 uM l-1; MIC [7]: 0.49 µM (≈ 0.168 µg/mL); MIC [8]: 7.81 uM l-1; MIC [9]: 31.25 uM l-1; MIC [10]: 1.95 uM l-1; MIC [11]: 3.91 uM l-1; MIC [12]: 1.95 uM l-1; MIC [13]: 7.81 uM l-1; MIC [14]: 1.95 uM l-1; MIC [15]: 0.98 uM l-1; MIC [16]: 7.81 uM l-1; MIC [17]: 15.63 uM l-1; MIC [18]: 1.95 µM (≈ 0.669 µg/mL); MIC [19]: 1.95 uM l-1; MIC [20]: 3.91 uM l-1; MIC [21]: 3.91 uM l-1; MIC [22]: 1.95 uM l-1; MIC [23]: 3.91 uM l-1; MIC [24]: 0.49 µM (≈ 0.168 µg/mL)

Q: With `OC(Cn1cncn1)(Cn1cncn1)c1ccc(F)cc1F` [FLUCONAZOLE] as the molecule, how does the MIC [1, 25] read?
A: 0.5 µM (≈ 0.153 µg/mL)

Q: What about the MIC [2, 26] of the same molecule?
A: 16 µM (≈ 4.9 µg/mL)

Q: And the MIC [3, 27]?
A: 2 µM (≈ 0.613 µg/mL)

Q: And the MIC [4, 28]?
A: 32 µM (≈ 9.8 µg/mL)

Q: And the MIC [5, 29]?
A: 8 µM (≈ 2.45 µg/mL)

Q: What about the MIC [6, 30] of the same molecule?
A: 32 µM (≈ 9.8 µg/mL)

Q: And the MIC [7, 31]?
A: 0.25 µM (≈ 0.0766 µg/mL)

Q: And the MIC [8, 32]?
A: 2 µM (≈ 0.613 µg/mL)

Q: What about the MIC [9, 33] of the same molecule?
A: 64 µM (≈ 19.6 µg/mL)

Q: And the MIC [10, 34]?
A: > 128 µM

Q: What about the MIC [11, 35] of the same molecule?
A: > 128 µM

Q: And the MIC [12, 36]?
A: 1 µM (≈ 0.306 µg/mL)

Q: And the MIC [13, 37]?
A: > 128 µM

Q: And the MIC [14, 38]?
A: 1 µM (≈ 0.306 µg/mL)

Q: What about the MIC [15, 39] of the same molecule?
A: 16 µM (≈ 4.9 µg/mL)

Q: What about the MIC [16, 40] of the same molecule?
A: > 128 µM

Q: What about the MIC [17, 41] of the same molecule?
A: > 128 µM

Q: And the MIC [18, 42]?
A: 1 µM (≈ 0.306 µg/mL)

Q: What about the MIC [19, 43] of the same molecule?
A: 0.25 µM (≈ 0.0766 µg/mL)

Q: What about the MIC [20, 44] of the same molecule?
A: 4 µM (≈ 1.23 µg/mL)

Q: What about the MIC [21, 45] of the same molecule?
A: 1 µM (≈ 0.306 µg/mL)

Q: And the MIC [22, 46]?
A: 0.5 µM (≈ 0.153 µg/mL)

Q: And the MIC [23, 47]?
A: 16 µM (≈ 4.9 µg/mL)

Q: And the MIC [24, 48]?
A: 4 µM (≈ 1.23 µg/mL)
